Hsp70 activator – Hsp70 transcriptional activation, primary screen; HeLa Hsp70 promoter luciferase reporter, luminescence; scaled: vehicle 0, proteasome-inhibitor control 100%; activation, % at 10 µM; 200,000 tested, 0.04% active;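 active = activation above the mean across all tested compounds plus 3 SD, cutoff set per campaign, cut at about 5.5% in these data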;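 also: 100% = MG132 at 30 µM as the positive control and 0% = DMSO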
HIF act – HIF pathway transcriptional activation; U2OS HRE-luciferase reporter, luminescence; normalized: DMSO 0%, desferrioxamine 100%; 300,000 tested, 0.32% active; activation, % at 7.5 µM (by protocol);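 active = mean activation of at least 10% of the iron chelator positive control signal, with at least half of replicates also reaching 10%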
Rad51 HR inh – blocks human Rad51 in homologous recombination | Q06609 | hRad51 DNA strand exchange, fluorescence dequenching | inhibition, % at 10 µM | 200,000 tested, 0.085% active;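 active = inhibition above 40% at the single screening dose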;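 also: 0% = DMSO control wells and 100% = blanks with heterologous ssDNA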
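Material: hRad51 filaments on single-stranded DNA; Reagent: Donor/quencher-labelled 47-bp dsDNA substrate; Compound: 10 µM final, single point; Schedule: 37 °C 15-min filament assembly, 30-min compound preincubation, 15-min exchange; Technique: FRET fluorescence, excitation 485 nm, emission 520 nm; Benchmarks: control wells and blank wells on each plate.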
ABHD5 PLIN5 PPI – inhibitors of human ABHD5-perilipin-5 interaction. Q00G26+Q8WTS1. Split G. princeps luciferase complementation, luminescence, 4 h. inhibition, % at 4 µM. 360,000 tested, 0.78% active. AID 602281;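 active = inhibition above the mean inhibition across every tested compound plus 3 SD, cut at about 22% in these data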;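 also: 0% = DMSO only wells and the 100% control is not disclosed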
H9c2 TAG inh – triacylglycerol accumulation inhibition. H9c2 cells, Nile Red lipid (TAG) fluorescence; cells loaded with 200 µM oleic acid. inhibition, % at 12.5 µM. 230,000 tested, 0.66% active;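 active = pattern-corrected inhibition of lipid staining of at least 50% with the nuclear-stain viability signal not falling by more than 50%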;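 also: 0% = DMSO wells and 100% = triacsin C control wells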
GAA850 FXN act – increases GAA850 frataxin promoter reporter activity; 360,000 tested, 0.56% active; activation, % at 6 µM; AID 540364; HEK293 lucGAA850 FXN promoter luciferase reporter, 24 h; percent of 10 µM SAHA response;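 active = activation above the average of all compounds screened plus 3 SD, cutoff fixed separately per campaign, cut at about 7.5% in these data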;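 also: 0% = DMSO wells and 100% = 10 µM SAHA wells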
ABHD5-PLIN5 conf – confirmation of human ABHD5-PLIN5 interaction inhibitors | inhibition, % at 4 µM | biochemical ABHD5-PLIN5 interaction, luminescence | shares compounds with ABHD5 PLIN5 PPI | 2,200 tested, 67% active; in the data active = inhibition above about 23%;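 also: 0% = DMSO vehicle wells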
HNF4 counter – HNF4 split-luciferase signal hit, counter-screen; shares compounds with ABHD5 PLIN5 PPI; HNF4 dimerization, luminescence, biochemical; inhibition, % at 4 µM; 2,200 tested, 77% active; AID 651674;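 active = mean inhibition across replicate wells exceeding the computed hit threshold, cut at about 13% in these data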;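 also: light from luciferase halves that rejoin when HNF4 fusion proteins dimerize; 0% = DMSO only wells and the 100% control is not given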
Target sequence (P41235 whole entry, looked up, the tested form may be a part): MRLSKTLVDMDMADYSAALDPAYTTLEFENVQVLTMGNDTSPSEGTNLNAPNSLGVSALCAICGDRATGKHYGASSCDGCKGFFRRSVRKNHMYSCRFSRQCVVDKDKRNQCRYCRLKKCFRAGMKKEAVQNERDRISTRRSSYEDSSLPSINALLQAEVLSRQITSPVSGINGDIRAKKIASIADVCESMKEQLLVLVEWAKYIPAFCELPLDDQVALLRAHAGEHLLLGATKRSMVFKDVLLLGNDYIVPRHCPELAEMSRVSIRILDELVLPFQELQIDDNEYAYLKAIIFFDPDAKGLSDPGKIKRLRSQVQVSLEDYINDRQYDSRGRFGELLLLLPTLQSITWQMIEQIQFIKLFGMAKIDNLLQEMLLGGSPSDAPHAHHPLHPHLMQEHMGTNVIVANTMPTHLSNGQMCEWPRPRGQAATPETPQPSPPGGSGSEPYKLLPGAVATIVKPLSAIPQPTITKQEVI
Numbers without * were called inactive; / = no result shown. An excerpt weighted towards active compounds, which were near 1.9% of everything screened.

SMILES	Hsp70 activator	HIF act	Rad51 HR inh	ABHD5 PLIN5 PPI	H9c2 TAG inh	GAA850 FXN act	ABHD5-PLIN5 conf	HNF4 counter
O=C(/C=C/c1ccc(NC(=O)c2ccccc2-c2ccccc2C(=O)O)cc1)c1ccccc1	/	-21	/	24*	6	1	60*	34*
Cc1cccc(-c2cccc(NC(=O)C3CCCN(C(=O)c4ocnc4C)C3)c2)c1 (stereo unspecified)	/	1	/	3	35	2	/	/
COc1ccc(CCN2C(=O)N[C@@H](CCC(=O)O)C2=O)cc1	/	1	/	2	/	-1	/	/
CCC(=O)Nc1cccc(C(=O)/C=C/c2ccc(F)cc2)c1	1	3	24	46*	-12	3	92*	85*
O=C(/C=C1\C(=O)Nc2ccccc21)/C=C1\C(=O)Nc2ccccc21	/	/	-10	63*	/	4	102*	105*
Cc1cccc(CC(C)NC(=O)c2cc(COc3ccc(C)c(C)c3)on2)n1 (stereo unspecified)	/	4	/	-5	0	7	/	/
O=C(Nc1ccc(Cc2ccc(NC(=O)Nc3cccnc3)cc2)cc1)Nc1cccnc1	/	/	/	3	-1	0	/	/
CCc1nc(Nc2ccc(OC)cc2OC)c2oc3ccccc3c2n1	/	0	/	-2	/	1	/	/
CCc1ccc(Nc2nnc(SC(C)C(=O)NC3CC3)s2)cc1 (stereo unspecified)	/	/	/	78*	-10	-1	5	0
c1csc(-c2ccc3ccccc3n2)c1	0	4	/	-6	-3	1	/	/
CCC1CSC(Nc2ccc(C(=O)/C=C/c3ccc(Br)cc3)cc2)=N1 (stereo unspecified)	0	1	7	24*	-24	3	52*	39*
O=C(c1ccc2oc(CCc3ccccc3)nc2c1)N1CCC(O)CC1	/	2	/	-2	/	2	/	/
CC(=O)Nc1cccc(Oc2nc(-c3ccccn3)nc3ccccc23)c1	/	2	/	-3	24	1	/	/
O=C1C=CC(=O)N1CCCCCCCCCCN1C(=O)C=CC1=O	/	/	/	58*	-4	-4	68*	106*
CC(=O)Nc1ccc(OCc2cn(CC(=O)c3ccc(O)cc3)nn2)cc1	/	/	/	68*	1	0	83*	53*
Cc1nn(-c2ccccn2)c2nc(-c3cccs3)cc(C(=O)NCc3ccco3)c12	0	1	-1	35*	/	1	14	15*
CCCN=C1N(CC)C[C@@H]2[C@@H]3C(=O)N(C)C(=O)[C@@H]3[C@](C)(C(=O)OC)N12	/	/	/	-3	7	-1	/	/
O=C(O)C(Cc1ccccc1)n1cccc1 (stereo unspecified)	0	-1	0	-3	12	1	/	/
Cc1cccc(/C=N/NC(=O)Cc2ccc(Cl)cc2)c1O	/	0	/	-2	21	1	/	/
O=C(/C=C/c1ccc(Cl)cc1)N1CCN(Cc2ccccc2)CC1	/	1	/	6	/	1	/	/
Cc1ccc2c(CN3CCN(S(=O)(=O)/C=C/c4ccccc4)CC3)cc(=O)oc2c1	0	0	/	0	7	3	/	/
COc1ccccc1N(C(C)=O)C1=C(Cl)C(=O)c2ccccc2C1=O	/	/	/	93*	30	-14	100*	111*
CCCCn1c(N)c(N(CCOC)C(=O)c2ccc(C)c(S(=O)(=O)N3CCCCC3)c2)c(=O)[nH]c1=O	/	0	/	0	-18	0	/	/
Cc1nn(-c2ccc(F)cc2)c(N)c1C1(O)C(=O)Nc2ccccc21 (stereo unspecified)	0	1	15	0	-1	0	/	/
CCOc1ccc(C(=O)Nc2ccc(C(=O)N3CCOCC3)cc2)c(OCC)c1	/	0	/	-3	/	0	/	/
SMILES	Hsp70 activator	HIF act	Rad51 HR inh	ABHD5 PLIN5 PPI	H9c2 TAG inh	GAA850 FXN act	ABHD5-PLIN5 conf	HNF4 counter
CCOc1cc(OCC)cc(C(=O)N2CCC[C@@H]2C(=O)N2CCC[C@@H]2C(=O)NCc2ccccc2Cl)c1	/	/	/	0	/	/	/	/
CSc1ncc(Cl)c(C(=O)Nc2nnc(SC)s2)n1	0	0	3	1	-12	2	/	/
CSc1nc(O)c(C(c2cccc([N+](=O)[O-])c2)c2c(O)nc(SC)[nH]c2=O)c(=O)[nH]1	0	-1	-2	25*	-1	0	1	18*
CCC(=O)N1CCCC(C(=O)NS(=O)(=O)c2cc(C)c(Cl)cc2C)CC1 (stereo unspecified)	/	/	/	-1	6	0	/	/
CC(C)(C)OC(=O)N1Cc2cc3ccccc3nc2C1	/	/	/	2	9	2	/	/
O=C(/C=C/c1ccc(-c2ccccc2[N+](=O)[O-])o1)c1ccco1	0	1	-5	30*	/	0	64*	48*
CCCCCNC(=O)C(c1ccc(OC)cc1)n1c(=O)c(-c2ccco2)nc2ccccc21 (stereo unspecified)	/	/	/	71*	/	/	96*	62*
CC(=O)Cc1cc(O)c2ccccc2c1OC(=O)c1ccc(Br)cc1	/	0	-3	73*	32	1	83*	13*
O=C(c1ccccc1)C(CN1CCCCC1)c1ccccc1 (stereo unspecified)	/	/	/	29*	107	-11	21	95*
Cc1ccc(-c2cc3nc(C)cc(N4CCN(C(=O)c5ccoc5)CC4)n3n2)cc1	/	/	/	9	36	0	/	/
Cn1nnnc1Sc1ncnc2scc(-c3ccc[nH]3)c12	/	/	/	42*	42	-8	40*	37*
CC1(C(=O)NS(=O)(=O)C2CC2)CCN(C(=O)CSc2ccccc2)C1 (stereo unspecified)	/	/	/	-2	14	1	/	/
CC(=O)N1CCN(c2nc(N)c(C#N)c(CC#N)c2C#N)CC1	/	1	-4	13	-19	0	/	/
O=C(/C=C/c1ccco1)N1CCN(S(=O)(=O)/C=C/c2ccccc2)CC1	0	2	18	29*	8	1	24*	46*
CCOC(=O)c1c(-c2ccco2)csc1NC(=O)COC(=O)c1cnccn1	/	-3	/	25*	14	3	18	15*
CCNc1ncnc2c1cnn2C	0	-1	2	-1	-3	3	/	/
COc1ccc(CNC(=O)CN(C(=O)c2csnn2)c2ccc(F)cc2)cc1	/	0	/	-7	/	3	/	/
Cc1ccc(NC(=O)c2ncn(CCCNCc3ccccc3)n2)cc1C	/	/	/	-4	11	0	/	/
CSc1ccc(/C=C/C(=O)c2ccc(NC(C)=O)cc2)cc1	0	0	-7	25*	-9	0	52*	41*
